FLuc inhib CS: Photinus pyralis luciferase inhibition counter-screen. P08659. AID 1006. inhibition, % at 10 µM. actives 1.5% (n = 200,000). ATPLite firefly luciferase biochemical luminescence, 10 min;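 active means inhibition above about 50% when tested at 10 µM, limit read from the data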
C8 TRAIL sens: sensitizes caspase-8 expressing cells to TRAIL | NB7+C8 cells + TRAIL, ATPlite viability luminescence | inhibition (viability loss, TRAIL sensitization), % at 10 µM | actives 1% (n = 360,000) | AID 624354;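 active means compounds causing at least 50% loss of cell viability in the single-dose screen, relative to plate controls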
PPC-1+TRAIL kill: kills PPC-1 cancer cells in the presence of TRAIL | PPC-1 cells + TRAIL, ATPLite viability luminescence | cell killing (% activity), % at 4 µM or 5 µM | actives 0.41% (n = 220,000);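 active means cell killing above 50% in the first pass at 4 µM, then a duplicate retest at 5 µM averaging 50% or more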
FLuc act counter: firefly luciferase counter-screen for stimulation assays; P08659; ATPlite luciferase biochemical, luminescence, 10 min; 0 = ATP-free wells, 1 = DMSO control; activation factor at 10 µM; 200,000 tested, under 10 active; AID 1027;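 active means luciferase activation factor, scaled between plate controls, of at least 2 with compound at 10 µM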
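System: luciferase plus luciferin reagent, cell-free; medium: PBS as buffer for the ATP substrate; dosing: test compounds dosed from 2 mM stocks in 100% DMSO; timing: 10 min post-reagent at room temperature; measured by: luminescence measurement of luciferase light output; evaluation: luciferase activation, seen as luminescence increase over controls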
Hits are given with their value; – = inactive; · = no result shown. A selection: hits, their analogues and other compounds. The true share with any hit is near 1.5%.

SMILES	FLuc inhib CS	C8 TRAIL sens	PPC-1+TRAIL kill	FLuc act counter
COc1cc2c(cc1[N+](=O)[O-])-c1ccc([N+](=O)[O-])cc1C2=NO	·	–	·	·
O=C1C(=NO)CC(c2ccccc2)N1c1ccccc1 (stereo unspecified)	·	–	·	·
O=C(c1ccccc1F)N1CCN(c2ccc([N+](=O)[O-])c(N3CCOCC3)c2)CC1	90.0	–	–	–
Cc1ccc(-n2c(C)cc(C3=NNC(=NC4CC4)SC3)c2C)cc1C	63	64	–	–
O=C(COC(=O)c1ccc(Br)c(S(=O)(=O)N2CCOCC2)c1)NC1CC1	·	–	·	·
Cc1csc(NC(=O)Cc2ccc(Br)cc2)n1	·	–	·	·
Cc1cccc(NC(=O)c2cnc3sccn3c2=O)c1	60	–	–	–
CC(=O)c1cccc(N/C=C\C(=O)c2ccc(C)cc2)c1	91	52	62	–
COc1ccc(Nc2nnc(-c3ccccc3)c3ccccc23)cc1C(=O)N1CCCCC1	–	–	–	–
O=C(Nc1ccc(F)cc1)c1cc2ccccc2o1	·	–	·	·
CC(C)c1ccc2oc(-c3ccc(NC(=O)c4ncn[nH]4)cc3)nc2c1	–	–	–	–
CCOc1cc(/C=N/N=C(N)N)ccc1OCc1ccc(Cl)cc1	–	87	50	–
COc1cc(/C=N/N=C(/N)c2nonc2N)cc(Br)c1OCc1ccccc1C	–	–	–	–
CC1(C(=O)NCc2cccc(C(F)(F)F)c2)CCN1C1Cc2ccccc2C1 (stereo unspecified)	·	–	·	·
COCC(C)n1c(C)cc(C(=O)Cn2nc(C(=O)O)c3ccccc3c2=O)c1C (stereo unspecified)	71.3	–	–	–
COc1ccc(CCNc2cc(N3CCN(C(=O)c4ccccc4F)CC3)ccc2[N+](=O)[O-])cc1OC	–	52.5	–	–
COc1cccc(/C=N/c2oc(-c3ccccc3)cc2C#N)c1O	–	–	–	–
COc1cc(/C=N/N=C(N)N)ccc1OCc1ccc(Cl)cc1	–	–	–	–
O=C(Nc1ccc2nc(-c3cccs3)[nH]c2c1)c1ccco1	61.6	–	–	–
CC(=O)Nc1ccc2nc(-c3ccccn3)[nH]c2c1	51.1	–	–	–
O=C(Nc1ccccc1)c1ccc2ccccc2n1	52	–	–	–
O=C1c2ccccc2C(=O)c2cc(N3CCCCC3)ccc21	·	86.5	·	·
Cc1ccc(Nc2nc(N)nc(CCl)n2)cc1	·	93	–	·
COc1ccccc1C(=O)NNC(=O)CN(C)S(=O)(=O)c1ccc(Cl)cc1	·	–	·	·
COc1cccc(-c2nc(-c3ccncc3)no2)c1	·	–	·	·
SMILES	FLuc inhib CS	C8 TRAIL sens	PPC-1+TRAIL kill	FLuc act counter
Cc1cccc(N(C(=O)CNC(=O)c2ccco2)C(C(=O)NC2CCCCC2)c2cccnc2)c1 (stereo unspecified)	·	–	·	·
COc1ccc(N2CC(C(=O)Nc3nnc(SCC(=O)NCC4CCCO4)s3)CC2=O)cc1 (stereo unspecified)	·	–	·	·
COC(=O)C1=C(C)N(Cc2ccccc2)C(=NCC(C)C)N[C@H]1c1cccc(C(F)(F)F)c1	·	56.2	·	·
CC(=O)CSc1nc2cc3c(cc2cc1C#N)OCCO3	–	67.2	–	–
CCOC(=O)Cc1csc(NC(=O)c2cc3c(s2)CCCC3)n1	61.1	53.7	–	–
C[C@@H]1CN([C@H](C)CO)C(=O)CCCn2nncc2CO[C@H]1CN(C)Cc1ccc2c(c1)OCO2	·	–	·	·
CC(C)CC(/C(O)=C(\C#N)c1nc2ccccc2[nH]1)N1C(=O)c2ccccc2C1=O (stereo unspecified)	–	65.1	–	–
CCOC(=O)N1CCN(C(=O)c2ccc3c(=O)n(Cc4ccc(Cl)cc4)c(=S)[nH]c3c2)CC1	–	–	–	–
COCCCN=C1NN=C(c2cc(C)n(-c3ccccc3F)c2C)CS1	84	53	–	–
Cc1ccc(/C=N/c2sc3c(c2C#N)CCC3)o1	74	–	–	–
N#Cc1c(C#N)c(SSc2c(C#N)c(C#N)c(N)n2-c2ccccc2)n(-c2ccccc2)c1N	·	79	·	·
Brc1nc(-c2ccccc2)nc(-c2ccccc2)c1Br	·	93.9	·	·
Cc1ccc(S(=O)(=O)NCC(=O)NC2CC2)cc1	·	–	·	·
Cc1ccccc1C1=NC(C(F)(F)F)(C(F)(F)F)c2c(n(C)c(=O)n(C)c2=O)N1	–	–	–	–
NS(=O)(=O)c1ccc(CCNC(=O)CCNS(=O)(=O)c2ccccc2C(F)(F)F)cc1	·	–	·	·
CCOc1cc(CNCCc2ccc(S(N)(=O)=O)cc2)ccc1OCc1ccc(Cl)cc1	–	73	–	–
O=C(/C=C/c1ccccc1)c1ccccn1	70.6	–	–	–
CCc1ccc2oc(-c3ccc(OC)cc3)cc(=Nc3cccc(C(=O)O)c3)c2c1	51.3	–	–	–
Nc1cc2nsnc2cc1Br	–	95.7	–	–
O=C(Nc1cccc(-c2ccc(N3CCOCC3)nn2)c1)c1cccc(Cl)c1	·	–	·	·
O=C(O)C1(C(=O)O)CCC2(CCCCC2)CC1	·	–	·	·
CCCOc1ccc(C(=O)CCNC(Cc2c[nH]c3ccccc23)C(=O)O)cc1 (stereo unspecified)	·	–	·	·
